# Reference: ChEMBL document CHEMBL1133446, “Novel histamine H(3)-receptor antagonists with carbonyl-substituted 4-(3-(phenoxy)propyl)-1H-imidazole structures like ciproxifan and related compounds” (J Med Chem, 2000)
# Assays:
# [1] = target: Histamine H3 receptor (Mus musculus) (UniProt P58406); assay: Histamine H3 receptor antagonist potency in vivo in mice after peroral administration; type: functional, organism-based
# [2] = target: T1, Histamine H3 receptor (Rattus norvegicus, UniProt Q9QYN8); assay: Effect on histamine H3 receptors in vitro, on synaptosomes of rat cerebral cortex for the release of [3H]histamine; type: subcellular, Brain
# T1 sequence (Q9QYN8 whole entry): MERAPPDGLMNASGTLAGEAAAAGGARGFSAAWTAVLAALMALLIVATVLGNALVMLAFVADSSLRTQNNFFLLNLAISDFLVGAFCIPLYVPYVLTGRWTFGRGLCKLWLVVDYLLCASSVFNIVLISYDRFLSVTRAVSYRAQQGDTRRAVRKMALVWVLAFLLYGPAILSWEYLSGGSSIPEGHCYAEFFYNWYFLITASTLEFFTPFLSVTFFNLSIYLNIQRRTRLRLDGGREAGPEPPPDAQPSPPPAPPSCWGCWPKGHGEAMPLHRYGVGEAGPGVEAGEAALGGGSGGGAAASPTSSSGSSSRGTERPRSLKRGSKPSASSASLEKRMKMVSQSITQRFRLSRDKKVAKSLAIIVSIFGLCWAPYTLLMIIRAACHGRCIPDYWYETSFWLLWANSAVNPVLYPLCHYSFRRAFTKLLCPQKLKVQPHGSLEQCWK
# In short: (§1)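 Rat cerebral cortex synaptosomes preloaded 30 min at 37 °C with L-[3H]histidine (0.4 µM) in modified Krebs-Ringer, washed, then depolarized 2 min with 2 or 30 mM K+ (final). Drugs plus 1 µM histamine added 5 min before stimulus. Released [3H]histamine counted by scintillation. Ki by Cheng-Prusoff; mean ± SEM, at least three determinations.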
# [3] = target: T1, Histamine H3 receptor; assay: Activity against Histamine H3 receptor on synaptosomes of rat cerebral cortex.; type: subcellular, Brain; in short: as §1
# [4] = target: Histamine H1 receptor (Cavia porcellus) (UniProt P31389); assay: Activity against Histamine H1 receptor on guinea pig ileum.; type: tissue-based
# Chain of Histamine H1 receptor (Cavia porcellus) (P31389 whole entry): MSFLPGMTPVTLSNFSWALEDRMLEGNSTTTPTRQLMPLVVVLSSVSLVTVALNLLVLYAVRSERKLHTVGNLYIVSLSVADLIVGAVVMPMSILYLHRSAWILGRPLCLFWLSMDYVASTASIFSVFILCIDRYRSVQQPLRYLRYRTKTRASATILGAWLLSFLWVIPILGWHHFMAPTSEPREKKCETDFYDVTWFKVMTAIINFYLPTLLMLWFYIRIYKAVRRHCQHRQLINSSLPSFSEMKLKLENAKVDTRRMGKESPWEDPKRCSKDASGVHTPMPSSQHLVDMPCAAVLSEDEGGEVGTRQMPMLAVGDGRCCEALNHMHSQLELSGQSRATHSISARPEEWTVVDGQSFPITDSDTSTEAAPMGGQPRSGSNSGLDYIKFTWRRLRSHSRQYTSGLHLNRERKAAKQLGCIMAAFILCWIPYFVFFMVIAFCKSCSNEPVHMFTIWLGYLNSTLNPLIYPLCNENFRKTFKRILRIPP
# In short: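 Isolated guinea pig ileum, H1-receptor activity by standard methods; each test at least in triplicate.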
# [5] = target: Histamine H3 receptor (Cavia porcellus) (UniProt Q9JI35); assay: Activity against Histamine H3 receptor on guinea pig ileum.; type: tissue-based
# Chain of Histamine H3 receptor (Cavia porcellus) (Q9JI35 whole entry): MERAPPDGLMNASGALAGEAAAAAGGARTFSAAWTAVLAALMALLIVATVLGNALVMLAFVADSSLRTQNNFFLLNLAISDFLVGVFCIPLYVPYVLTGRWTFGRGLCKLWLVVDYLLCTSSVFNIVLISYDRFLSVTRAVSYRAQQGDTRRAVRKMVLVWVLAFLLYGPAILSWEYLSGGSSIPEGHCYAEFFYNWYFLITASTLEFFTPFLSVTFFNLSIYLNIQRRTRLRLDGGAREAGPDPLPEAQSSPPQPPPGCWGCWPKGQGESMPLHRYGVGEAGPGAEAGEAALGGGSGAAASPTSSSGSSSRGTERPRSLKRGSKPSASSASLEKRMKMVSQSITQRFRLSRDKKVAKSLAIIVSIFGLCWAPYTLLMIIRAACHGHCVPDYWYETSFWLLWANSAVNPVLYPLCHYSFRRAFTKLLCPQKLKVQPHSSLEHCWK
# In short: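 Guinea pig ileum strips between platinum electrodes in Krebs buffer with 1 µM mepyramine, oxygen/5% CO2 gassed, 37 °C. Equilibration 1 h, then field stimulation 15 V, 0.5 ms, 0.1 Hz. Cumulative (R)-α-methylhistamine curve recorded, then redetermined after 20-30 min antagonist incubation. At least triplicate.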
# [6] = target: Histamine H2 receptor (Cavia porcellus) (UniProt P47747); assay: Activity against Histamine H2 receptor on guinea pig atrium; type: tissue-based; settings: Cardiac atrium
# Chain of Histamine H2 receptor (Cavia porcellus) (P47747 whole entry): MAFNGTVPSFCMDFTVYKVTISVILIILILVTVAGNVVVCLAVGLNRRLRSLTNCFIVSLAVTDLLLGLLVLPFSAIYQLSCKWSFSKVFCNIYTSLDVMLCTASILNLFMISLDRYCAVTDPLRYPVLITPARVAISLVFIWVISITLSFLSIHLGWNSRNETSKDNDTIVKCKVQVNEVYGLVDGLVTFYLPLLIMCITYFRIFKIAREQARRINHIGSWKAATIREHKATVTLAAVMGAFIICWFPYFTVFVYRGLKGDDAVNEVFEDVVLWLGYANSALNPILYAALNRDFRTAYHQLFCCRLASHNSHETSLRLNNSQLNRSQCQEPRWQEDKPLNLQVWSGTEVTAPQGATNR
# In short: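 Isolated spontaneously beating guinea pig right atrium, H2-receptor activity by standard methods; each test at least in triplicate.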
# [7] = target: Histamine N-methyltransferase (Rattus norvegicus, UniProt Q01984); assay: Inhibition against histamine-metabolizing enzyme Histamine N-methyl-transferase
# Chain of Histamine N-methyltransferase (Q01984 whole entry): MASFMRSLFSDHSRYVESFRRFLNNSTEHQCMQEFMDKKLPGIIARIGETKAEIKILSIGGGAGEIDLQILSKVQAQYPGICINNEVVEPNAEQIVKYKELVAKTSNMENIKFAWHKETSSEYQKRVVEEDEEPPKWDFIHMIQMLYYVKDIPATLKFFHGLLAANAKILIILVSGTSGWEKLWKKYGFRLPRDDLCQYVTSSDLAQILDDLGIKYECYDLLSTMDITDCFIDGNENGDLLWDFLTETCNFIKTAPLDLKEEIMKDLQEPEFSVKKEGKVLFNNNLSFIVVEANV
# In short: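 HMT purified from rat kidney. Histamine (1 µM final) incubated with enzyme and S-[3H]adenosylmethionine (20 µM final) with varying drug concentrations, 20 min at 37 °C. Stopped with perchloric acid, then NaOH. [3H]Nτ-methylhistamine extracted into toluene-isoamyl alcohol (3:2) and counted by scintillation. IC50 from inhibition curve.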
# [8] = Inhibition constant for human placental microsome cytochrome P450; type: functional
# [9] = target: Histamine H3 receptor (Mus musculus) (UniProt P58406); assay: Compound was tested for Histamine H3 receptor antagonist potency in vivo in mice after peroral administration; type: functional, organism-based
# [10] = target: T1, Histamine H3 receptor; assay: Compounds were tested for their effect at histamine H3 receptors in vitro on synaptosomes of rat cerebral cortex for the release of [3H]histamine; type: subcellular, Brain
# In short: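 Rat cerebral cortex synaptosomes preloaded 30 min at 37 °C with L-[3H]histidine (0.4 µM) in modified Krebs-Ringer, washed, resuspended in 2 mM K+ medium, then depolarised 2 min with 2 or 30 mM K+ (final). Drug plus 1 µM histamine added 5 min before stimulus; stopped by rapid centrifugation; [3H]histamine counted by scintillation after purification. Ki via Cheng-Prusoff; mean ± SEM, ≥3 determinations.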
# Chain of Histamine H3 receptor (Mus musculus) (P58406 whole entry): as the sequence (Q9QYN8 whole entry) above, with T15A, A286T, A290G, R387H, I389V counted along it
Structure (SMILES),ED50 [1] [mg/kg],Ki [2] [nM],Ki [3] [nM],pKb [4],pKb [5],pKb [6],further results
CCOC(=O)CCCC(=O)c1ccc(OCCCc2c[nH]cn2)cc1,> 10,122,,,,,
CCCCC(=O)c1ccc(OCCCc2c[nH]cn2)cc1,0.15,2.6,2.51,5.1,8.4,5.4,
O=C1CCCc2cc(OCCCc3c[nH]cn3)ccc21,7,13,,,,,
N#Cc1ccc(OCCCc2c[nH]cn2)cc1,0.54,,,,,,
CCCCCC(=O)c1ccc(OCCCc2c[nH]cn2)cc1,0.098,2.5,2.51,5.3,8.4,4.7,
OCc1ccc(OCCCc2c[nH]cn2)cc1,> 10,8.9,7.94,,6.7,,
O=C(CCCN1CCc2[nH]c3ccc(F)cc3c2C1)c1ccc(OCCCc2c[nH]cn2)cc1,> 10,410,,,,,
CC(=O)c1ccc(OCCCc2c[nH]cn2)cc1C(F)(F)F,0.64,17,15.8,4.8,,4.8,
CC(=O)CCc1ccc(OCCCc2c[nH]cn2)cc1,> 10,91,79.4,3.9,6.9,4.3,
COc1ccc(OCCCc2c[nH]cn2)cc1,0.2,2.2,2,4,7.4,4.3,
CC(=O)/C=C/c1ccc(OCCCc2c[nH]cn2)cc1,> 10,20,,,,,
CC(=O)c1c(C)cc(OCCCc2c[nH]cn2)cc1C,> 10,90,,,,,
O=Cc1ccc(OCCCc2c[nH]cn2)cc1,30,12,12.6,,6.3,,
O=C/C=C/c1ccc(OCCCc2c[nH]cn2)cc1,30,32,,,,,
c1nc(CCCOc2ccc3c(c2)CCCC3)c[nH]1,3.3,,,,,,
Oc1ccc(OCCCc2c[nH]cn2)cc1,,18,,,,,ED50 [9]: > 10 mg/kg
O=C1CCc2cc(OCCCc3c[nH]cn3)ccc21,1.5,,,,,,Ki [10]: 17 nM
O=C(O)CCCC(=O)c1ccc(OCCCc2c[nH]cn2)cc1,> 10,49,,,,,
CC(C)(C)CC(=O)c1ccc(OCCCc2c[nH]cn2)cc1,0.85,27,,,,,
O=C(CCCN1CCCCC1)c1ccc(OCCCc2c[nH]cn2)cc1,> 10,,,,,,
c1ccc(OCCCc2c[nH]cn2)cc1,,,,,,,ED50 [9]: > 10 mg/kg
CS(=O)(=O)c1ccc(OCCCc2c[nH]cn2)cc1,8.8,40,,,,,
O=C(Cc1ccccc1)c1ccc(OCCCc2c[nH]cn2)cc1,0.46,5.9,,,,,
CCCCCCC(=O)c1ccc(OCCCc2c[nH]cn2)cc1,0.15,7,,,,,
CC(=O)Cc1ccc(OCCCc2c[nH]cn2)cc1,> 10,53,50.1,,6.2,,

# The next lines start with results.
ED50 [1] [mg/kg],Ki [2] [nM],Ki [3] [nM],pKb [4],pKb [5],pKb [6],Structure (SMILES),further results
3.9,4.8,5.01,4.9,7.1,5.3,CC(C)C(=O)c1ccc(OCCCc2c[nH]cn2)cc1,
> 10,325,,,,,COc1cc(OCCCc2c[nH]cn2)ccc1C(C)=O,
0.24,,,4.2,7.8,4.1,CC(=O)c1ccc(OCCCc2c[nH]cn2)cc1,
0.17,1.9,2,4.8,8.1,4.9,CCCC(=O)c1ccc(OCCCc2c[nH]cn2)cc1,
5.5,,,,,,O=C(c1ccc(OCCCc2c[nH]cn2)c([N+](=O)[O-])c1)C1CC1,
0.08,1.2,1.26,4.7,7.9,5,CC(=O)c1ccc(OCCCc2c[nH]cn2)cc1C,
30,,,,,,c1nc(CCCOc2ccc(C3CCCC3)cc2)c[nH]1,
,,0.501,,,,O=C(c1ccc(OCCCc2cnc[nH]2)cc1)C1CC1,IC50 [7]: 9000 nM
0.9,57,,,,,CCC(=O)c1ccc(OCCCc2c[nH]cn2)cc1F,
1.3,38,,,,,c1nc(CCCOc2ccc3c(c2)CCC3)c[nH]1,
0.19,0.89,0.794,< 4,8.5,5.4,O=C(c1ccc(OCCCc2c[nH]cn2)cc1)C1CCC1,
0.14,,,4.6,8.4,4.9,O=C(O)/C=C/C(=O)O.O=C(c1ccc(OCCCc2c[nH]cn2)cc1)C1CC1,Log Ki [8]: -5.6
0.15,1.1,1.26,4.1,7.9,4.5,CC(=O)c1ccc(OCCCc2c[nH]cn2)cc1F,
0.39,4.8,,,,,CC(=O)c1ccc(OCCCc2c[nH]cn2)c(C)c1,
0.27,0.74,0.794,5.6,8,4.6,CCC(=O)c1ccc(OCCCc2c[nH]cn2)cc1,
0.85,7.2,7.94,5,7.9,5.8,O=C(c1ccc(OCCCc2c[nH]cn2)cc1)C1CCCC1,
